According to ChEMBL document CHEMBL4052590, “Anti-Osteoporotic Activity of Harpagoside by Upregulation of the BMP2 and Wnt Signaling Pathways in Osteoblasts and Suppression of Differentiation in Osteoclasts” (J Nat Prod, 2017):
The source made the active and inactive calls. The rule behind the calls is not given here.

Legend:
[1] = tested on: Mus musculus; test: Decrease in OVX-induced increase in body weight in ICR mouse at 2 to 10 mg/kg, po for 12 weeks; assay type: functional, organism-based
[2] = tested on: MC3T3-E1; test: Upregulation of OPG protein expression in mouse MC3T3-E1 cells up to 4 uM after 48 hrs in presence of ascorbic acid and beta-glycerophosphate by Western blot analysis; assay type: functional, cell-based
[3] = tested on: Mus musculus; test: Anti-osteoporotic activity in ovariectomized ICR mouse assessed as increase in ratio of bone volume to tissue volume of femur at 2 to 10 mg/kg, po after 12 weeks by microcomputed tomography; assay type: functional, organism-based
[4] = organism: Mus musculus; test: Activation of Wnt signaling pathway in mouse MC3T3-E1 cells assessed as increase in BMP2 protein expression up to 4 uM after 48 hrs in presence of ascorbic acid and beta-glycerophosphate by Western blot analysis; assay type: cell-based
Method in brief: (§1)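 MC3T3-E1 cells given 400 μM ascorbic acid plus 5 mM β-glycerophosphate, exposed to test compound or not for 48 h. Lysed in boiling SDS sample buffer, protein measured by BCA. 40−50 μg of lysate run on 8% or 10% SDS-PAGE and transferred to PVDF. Blocked in 5% milk, probed with primary antibodies for 3 h at room temperature or overnight at 4 °C, detected by ECL.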

[5] = tested on: Mus musculus; test: Effect on osteocalcin level in serum of OVX-induced bone loss ICR mouse model at 2 mg/kg, po for 12 weeks by ELISA (reference value: 176.9 +/- 4.7 ng/ml); assay type: functional
[6] = tested on: Mus musculus; test: Anti-osteoporotic activity in ovariectomized ICR mouse assessed as suppression of changes in trabecular separation in femur at 2 to 10 mg/kg, po after 12 weeks by microcomputed tomography; assay type: functional, organism-based
[7] = Cytotoxicity against mouse osteoclasts assessed as effect on cell survival up to 4 uM after 72 hrs by MTT assay; assay type: cell-based, Osteoclast; conditions: read-out: Survival
[8] = tested on: Mus musculus; test: Effect on osteocalcin level in serum of OVX-induced bone loss ICR mouse model at 10 mg/kg, po for 12 weeks by ELISA (reference value: 176.9 +/- 4.7 ng/ml); assay type: functional
[9] = tested on: Mus musculus; test: Effect on calcium level in serum of OVX-induced bone loss ICR mouse model at 5 mg/kg, po for 12 weeks by ELISA (reference value: 9.3 +/- 0.3 mg/dl); assay type: functional
[10] = tested on: MC3T3-E1; test: Upregulation of ALP protein expression in 2 days differentiated mouse MC3T3-E1 cells up to 4 uM after 48 hrs in presence of ascorbic acid and beta-glycerophosphate by Western blot analysis; assay type: functional, cell-based
[11] = target: T1, Catenin beta-1 (Mus musculus) (UniProt Q02248); test: Downregulation of beta-catenin phosphorylated protein expression in mouse MC3T3-E1 cells up to 4 uM after 48 hrs in presence of ascorbic acid and beta-glycerophosphate by Western blot analysis; assay type: cell-based; method in brief: as §1
T1 sequence (whole entry): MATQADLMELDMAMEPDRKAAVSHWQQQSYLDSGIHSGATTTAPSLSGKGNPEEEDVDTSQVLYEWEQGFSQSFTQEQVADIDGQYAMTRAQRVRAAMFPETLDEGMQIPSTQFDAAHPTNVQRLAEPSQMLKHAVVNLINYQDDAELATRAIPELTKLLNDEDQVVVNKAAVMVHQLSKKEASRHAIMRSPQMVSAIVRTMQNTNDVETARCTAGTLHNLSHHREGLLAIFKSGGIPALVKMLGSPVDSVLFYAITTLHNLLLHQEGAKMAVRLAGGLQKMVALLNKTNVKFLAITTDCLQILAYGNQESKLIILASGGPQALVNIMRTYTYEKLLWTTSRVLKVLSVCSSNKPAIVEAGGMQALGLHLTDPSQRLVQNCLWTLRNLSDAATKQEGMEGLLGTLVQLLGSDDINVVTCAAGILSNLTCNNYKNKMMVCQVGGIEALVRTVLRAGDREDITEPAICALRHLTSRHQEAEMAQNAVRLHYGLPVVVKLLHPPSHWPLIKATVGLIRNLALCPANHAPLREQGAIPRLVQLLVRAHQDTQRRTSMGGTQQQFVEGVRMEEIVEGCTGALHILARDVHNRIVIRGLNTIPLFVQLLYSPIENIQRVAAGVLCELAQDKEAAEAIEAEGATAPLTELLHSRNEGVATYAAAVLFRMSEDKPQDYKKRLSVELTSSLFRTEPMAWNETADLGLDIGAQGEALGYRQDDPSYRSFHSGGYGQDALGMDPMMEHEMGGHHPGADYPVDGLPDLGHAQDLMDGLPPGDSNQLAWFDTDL

[12] = tested on: MC3T3-E1; test: Increase in OPG mRNA expression in mouse MC3T3-E1 cells up to 4 uM after 48 hrs in presence of ascorbic acid and beta-glycerophosphate by real-time PCR analysis; assay type: functional, cell-based
Method in brief: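 MC3T3-E1 cells stimulated with 400 μM ascorbic acid and 5 mM β-glycerophosphate, with or without compound, 48 h. TRIzol RNA, real-time RT-PCR: 40 cycles of 95 °C 20 s, 56 °C 20 s, 72 °C 30 s. Ct of each transcript […] β-actin Ct, expressed relative to control samples.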

[13] = tested on: Mus musculus; test: Anti-osteoporotic activity in po dosed OVX-induced bone loss ICR mouse model assessed as increase in bone mineral density administered for 12 weeks by microcomputed tomography; assay type: functional, organism-based
[14] = tested on: MC3T3-E1; test: Upregulation of OCN protein expression in mouse MC3T3-E1 cells up to 4 uM after 48 hrs in presence of ascorbic acid and beta-glycerophosphate by Western blot analysis; assay type: functional, cell-based
[15] = tested on: MC3T3-E1; test: Upregulation of OPN protein expression in 2 days differentiated mouse MC3T3-E1 cells up to 4 uM after 48 hrs in presence of ascorbic acid and beta-glycerophosphate by Western blot analysis; assay type: functional, cell-based
[16] = tested on: Mus musculus; test: Effect on alkaline phosphatase activity in serum of OVX-induced bone loss ICR mouse model at 2 mg/kg, po for 12 weeks using p-NPP as substrate (reference value: 84.9 +/- 4.2 U/L); assay type: functional
[17] = tested on: Mus musculus; test: Effect on […] level in serum of OVX-induced bone loss ICR mouse model at 5 mg/kg, po for 12 weeks by ELISA (reference value: 8.2 +/- 0.4 mg/dl); assay type: functional
[18] = tested on: Osteoclast; test: Inhibition of RANKL/M-CSF-induced osteoclast differentiation in mouse bone marrow-derived osteoclasts assessed as downregulation of NFATc1 protein expression up to 4 uM after 48 hrs by Western blot analysis; assay type: functional, cell-based
Method in brief: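 Mouse bone marrow cells were taken from 4-week-old mice and primed 24 h in 30 ng/mL M-CSF. They were then given 100 ng/mL RANKL plus 30 ng/mL M-CSF, with or without compound, for 48 h. Lysates were made in boiling SDS buffer and quantified by BCA. 40–50 μg was run on SDS-PAGE and immunoblotted on PVDF with β-actin reference and ECL read-out.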

[19] = tested on: Mus musculus; test: Effect on C-terminal telopeptide level in serum of OVX-induced bone loss ICR mouse model at 5 mg/kg, po for 12 weeks by ELISA (reference value: 95.7 +/- 3.8 ng/ml); assay type: functional
[20] = tested on: Mus musculus; test: Effect on […] level in serum of OVX-induced bone loss ICR mouse model at 2 mg/kg, po for 12 weeks by ELISA (reference value: 8.2 +/- 0.4 mg/dl); assay type: functional

For `C[C@]1(OC(=O)/C=C/c2ccccc2)C[C@@H](O)[C@]2(O)C=CO[C@@H](O[C@@H]3O[C@H](CO)[C@@H](O)[C@H](O)[C@H]3O)[C@@H]21` [HARPAGOSIDE], the Activity [1] was “Active”, the Activity [2] was “Active” and the Activity [3] was “Active”. For the same molecule, the Activity [4] was “Active”, the Activity [5] was 170 ng/mL and the Activity [6] was “Active”. The viability at 72 h [7] was greater than 85%, the Activity [8] was 156.9 ng/mL and the Activity [9] was 9.6 mg/dL. For the same molecule, the Activity [10] was “Dose-dependent effect”, the Activity [11] was “Active” and the Activity [12] was “Active”. For the same molecule, the Activity [13] was “Dose-dependent effect”, the Activity [14] was “Active” and the Activity [15] was “Dose-dependent effect”. The Activity [16] was 78.5 U/L, the Activity [17] was 8 mg/dL and the inhibition [18] was “Active”. It also gave an Activity [19] of 85.9 ng/mL and an Activity [20] of 7.9 mg/dL.
